# Assay results gathered from unrelated publications.
# Lines come from different studies, so protocols differ.
# Effect on: cell growth or viability
SMILES,cell line,technique,time,endpoint,result
C[C@H](NC(=O)[C@H](CC(=O)NCC(C)(C)C)NC(=O)C(=O)c1c[nH]c2ccccc12)C(=O)NCc1ccc(F)cc1F,RPMI-8226,MTS,72 h,IC50,11.5 µM
COc1cc2c3c(n(CCCNCCO)c(=O)c2cc1OC)-c1nc2c(cc1C3=O)OCO2,RPMI-8226,MTS,72 h,IC50,0.559 µM
CCCN1C(=O)[C@H](CC(C)C)NC(=O)[C@@H](N(C)C(=O)[C@H](CC2CCC2)NC(=O)[C@@H]2C[C@@H](F)CN2C(=O)[C@@](C)(O)C(F)(F)F)CCCCNC(=O)C2(CC2)NC(=O)[C@@H]1Cc1cc(Cl)ccc1Cl,NCI-H69,MTT,5 days,GI50,0.006 µM
C=CC(=O)N1CCN(c2nc(=O)n(-c3c(C)ccnc3C(C)C)c3nc(-c4c(O)cccc4F)c(F)cc23)[C@@H](C)C1,TOV21G,ATP luminescence,,IC50,> 10 µM
COc1cccc2c1C(=O)c1c(O)c3c(c(O)c1C2=O)C[C@@](O)(C(=O)CO)C[C@@H]3O[C@H]1C[C@H](N)[C@H](O)[C@H](C)O1,MDA-MB-157,MTT,72 h,IC50,0.5 µM
C=CC(=O)NC1CCN(c2ncc3ncnc(Nc4ccc(Oc5ccc6c(c5)ncn6C)c(C)c4)c3n2)CC1,CAL-120,,,EC50,4.93 µM
CCC[C@H]1NC(=O)[C@H](Cc2cc(Cl)ccc2-c2cnn(C)c2)N(C)C(=O)[C@H](CC(C)C)NC(=O)[C@@H](N(C)C(=O)[C@H](CCCCN2CCOCC2)NC(=O)[C@@H](c2cccnc2)C2CCCCC2)CCCCNC1=O,NCI-H69,MTT,5 days,GI50,5.2 µM
CCNCCCn1c2c(c3cc(OC)c(OC)cc3c1=O)C(=O)c1cc3c(nc1-2)OCO3,RPMI-8226,MTS,72 h,IC50,0.19 µM
C=C(F)C(=O)N1CCN(c2nc(OC[C@@H]3CCCN3C)nc3c2CCN(c2cccc4cccc(Cl)c24)C3)C[C@@H]1CC#N,TOV21G,ATP luminescence,,IC50,> 10 µM
